The nature of assay [1]: (§1) Antiviral activity against Influenza A virus (H1N1) harboring PR8-GLuc infected in human A549 cells assessed as reduction in virus-induced cytopathic effect treated post viral infection for 1 hr by luciferase reporter gene assay. Type of assay: functional, cell-based, H1N1 subtype. The conditions noted are these: A549, 1 h. In short, it runs like this: (§2)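 A549 cells seeded 40,000/well, incubated overnight 37 °C 5% CO2, then infected with PR8-GLuc (H1N1) at 0.1 MOI for 1 h; unbound virus removed by two acidic (PBS pH 2.2) and three neutral (PBS pH 7.4) washes. Initial screen at one concentration below maximum non-toxic concentration; those reaching 50% inhibition retested in dose response for EC50 and EC90.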

Assay [2] has as its system H1N1 subtype. Described as §1. Type of assay: functional, cell-based. In short, it runs like this: as §2

A value given as a limit tells only on which side of the number the result lay.

Usually EC50 stands for the concentration needed to bring the measured effect to its halfway point. A word on the EC90: it is the concentration needed for an effect of 90%.

As to `O=C(O)[C@H]1C2CCC(C3CC32)[C@@H]1Nc1nc(-c2c[nH]c3ncc(F)cc23)ncc1F` (stereo partly drawn), in assay [1], the EC50 is 50 nM.
On to `O=C(O)[C@H]1C2C=CC(CC2)[C@@H]1Nc1nc2cnc(-c3c[nH]c4ncc(F)cc34)nc2s1` (stereo partly drawn), for which the EC50 in assay [1] is > 100000 nM.
Same read-out and setting: the result for `Cn1cnc2nc(-c3c[nH]c4ncc(F)cc34)nc(N[C@H]3C4C=CC(CC4)[C@@H]3C(=O)O)c21` (stereo partly drawn) reads > 10000 nM; that for `Cc1cc2nc(-c3c[nH]c4ncc(F)cc34)nc(N[C@H]3C4C=CC(CC4)[C@@H]3C(=O)O)c2s1` (stereo partly drawn), 27 nM; that for `O=C(O)[C@H]1C2C=CC(CC2)[C@@H]1c1nnc2c(F)cnc(-c3c[nH]c4ncc(F)cc34)n12` (stereo partly drawn), > 40000 nM.
On the same count and under the same terms, the result for `O=C(O)[C@H]1C2C=CC(CC2)[C@@H]1Nc1nc(-c2c[nH]c3ncc(F)cc23)nc2sccc12` (stereo partly drawn) reads 6.5 nM; that for `O=C(O)[C@H]1C2C=CC(CC2)[C@@H]1Nc1nc(-c2c[nH]c3ncc(F)cc23)nc2ccsc12` (stereo partly drawn), 17 nM.
Still for that read-out and setting: the result for `Cc1csc2c(N[C@H]3C4C=CC(CC4)[C@@H]3C(=O)O)nc(-c3c[nH]c4ncc(F)cc34)nc12` (stereo partly drawn) reads 29 nM.
With `O=C(O)[C@H]1C2C=CC(C2)[C@@H]1Nc1nc(-c2c[nH]c3ncc(F)cc23)ncc1F` (stereo partly drawn), the EC50 in assay [1] was 50 nM.
With `O=C(O)[C@H]1C2CCC(CC2)[C@@H]1Nc1nc(-c2c[nH]c3ncc(F)cc23)ncc1F` [PIMODIVIR], in assay [1], the EC50 is 4 nM. In assay [2], the EC90 turned out to be 0.027 µM.
Consider `O=C(O)[C@H]1C2C=CC(CC2)[C@@H]1Nc1nc(-c2c[nH]c3ncc(F)cc23)ncc1F` (stereo partly drawn), for which the EC50 in assay [1] came to 7 nM.
Same read-out and setting: the value for `O=C(O)[C@H]1C2C=CC(CC2)[C@@H]1Nc1nc(-c2n[nH]c3ncc(F)cc23)nc2ccsc12` (stereo partly drawn) was 42 nM; that for `Cn1cnc2c(N[C@H]3C4C=CC(CC4)[C@@H]3C(=O)O)nc(-c3c[nH]c4ncc(F)cc34)nc21` (stereo partly drawn) was 400 nM.
As for `O=C(O)[C@H]1C2C=CC(CC2)[C@@H]1Nc1cc2nncn2c(-c2c[nH]c3ncc(F)cc23)n1` (stereo partly drawn), the EC50 in assay [1] was 680 nM.
Still for that read-out and setting: the result for `O=C(O)[C@H]1C2C=CC(CC2)[C@@H]1Nc1nc(-c2n[nH]c3ncc(F)cc23)nc2sccc12` (stereo partly drawn) reads 12 nM.
The same measure, in the same setting: the result for `O=C(O)[C@H]1C2C=CC(CC2)[C@@H]1Nc1nc(-c2n[nH]c3ncc(F)cc23)ncc1F` (stereo partly drawn) reads 16 nM.
On the same count and under the same terms, the result for `O=C(O)C12CC3CC(CC(Nc4nc(-c5c[nH]c6ncc(F)cc56)ncc4F)(C3)C1)C2` reads 950 nM.

The values are drawn from ChEMBL document CHEMBL4396965.
